Screening data: PubChem, several laboratories
CSN deneddyl inh: CSN deneddylation inhibition; Q92905; Purified CSN, SCF-Nedd8-OG deneddylation, fluorescence polarization; inhibition, % at 12.5 µM; hit rate 0.38% among 360,000; AID 651999;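 active means pattern-corrected inhibition above about 35%, with an unprinted fluorescence ratio check between 0.5 and 1.5, limit read from the data, passing the limit was not always enough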
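Assay system: purified human Csn5 enzyme expressed in HEK293T cells; measure: % inhibition; also added: SCFSkp2-Nedd8OG substrate at 10 nM final; technique: fluorescence polarization; times: reaction 90 min, room temperature; medium: Tris buffer pH 7.5, NaCl, DTT, Tween-20, trehalose, ovalbumin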
LEDGF integ inh: blocks HIV-1 LEDGF/p75-dependent DNA integration. TR-FRET IN-LEDGF/p75 DNA integration, Eu/Cy5. inhibition, % at 3.7 µM. hit rate 0.64% among 370,000. AID 743269;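 active means inhibition above the screen-wide mean plus 3 SD, cut at about 13% in these data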;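 further: signal is the Cy5 over europium emission ratio at 671 and 618 nm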
ATG4B inhibitor: ATG4B (human) cysteine protease inhibition; Q9Y4P1; ATG4B cleavage of LC3-PLA2, NBD-HPC fluorescence, 1 h; inhibition, % at 8.33 µM; hit rate 0.51% among 340,000; AID 504462; in the data active means inhibition above about 40%
rCAG binder: binds r(CAG) RNA repeats | r(CAG) RNA repeat, TO-PRO-1 dye displacement fluorescence | inhibition, % at 3 µM | hit rate 1.3% among 370,000 | AID 651821;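 active means inhibition above the plate cutoff, the mean of all test compounds on that plate plus 3 SD, cut at about 35% in these data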;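 further: higher means more dye released from RNA so lower well fluorescence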
MBD2 inh: inhibitors of human MBD2 binding to methylated oligonucleotide | inhibition, % at 4.4 µM | TR-FRET | hit rate 0.31% among 370,000; in the data active means inhibition above about 13%
UHRF1 MBD2 ctr: UHRF1 methyl-DNA binding inhibition. Q96T88. hit rate 0.75% among 370,000. UHRF1 binding to methylated oligo, TR-FRET. AID 687016. inhibition, % at 4.4 µM; in the data active means inhibition above about 21%;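 further: UHRF1 SRA domain binding a hemimethylated CpG hairpin DNA probe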
Target sequence (Q96T88 whole entry, looked up, the tested form may be a part): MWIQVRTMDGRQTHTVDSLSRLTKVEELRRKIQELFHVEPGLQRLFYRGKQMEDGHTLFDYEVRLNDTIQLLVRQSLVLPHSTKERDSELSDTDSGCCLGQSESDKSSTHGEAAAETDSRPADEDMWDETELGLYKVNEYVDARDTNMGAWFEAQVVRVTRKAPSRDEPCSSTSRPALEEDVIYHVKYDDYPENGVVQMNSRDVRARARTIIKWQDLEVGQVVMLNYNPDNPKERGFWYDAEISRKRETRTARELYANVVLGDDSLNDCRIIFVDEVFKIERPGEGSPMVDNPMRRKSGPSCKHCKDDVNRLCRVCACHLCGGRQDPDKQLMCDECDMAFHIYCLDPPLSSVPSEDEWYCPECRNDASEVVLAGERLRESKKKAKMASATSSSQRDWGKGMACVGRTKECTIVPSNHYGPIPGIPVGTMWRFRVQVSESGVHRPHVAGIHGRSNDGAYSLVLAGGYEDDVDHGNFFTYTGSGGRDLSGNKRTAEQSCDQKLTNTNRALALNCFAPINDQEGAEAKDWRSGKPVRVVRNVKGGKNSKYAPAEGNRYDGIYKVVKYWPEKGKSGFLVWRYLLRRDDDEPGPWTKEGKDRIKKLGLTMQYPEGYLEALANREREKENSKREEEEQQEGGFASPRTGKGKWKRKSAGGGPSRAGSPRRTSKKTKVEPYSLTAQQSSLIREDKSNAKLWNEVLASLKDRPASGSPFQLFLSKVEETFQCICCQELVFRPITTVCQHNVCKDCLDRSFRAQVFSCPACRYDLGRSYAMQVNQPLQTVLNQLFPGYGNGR
rCAG bind conf: r(CAG) RNA repeat binding, confirmation; hit rate 70% among 4,300; inhibition, % at 3 µM; TO-PRO-1 dye displacement fluorescence; shares compounds with rCAG binder;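 active means inhibition above a per-plate cutoff, the mean inhibition of sample wells plus 3 SD, cut at about 35% in these data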;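 further: loss of TO-PRO-1 fluorescence as compound displaces dye from 1x1 AA loop RNA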
DNA CAG counter: DNA CAG dye complex inhibition counter-screen; hit rate 94% among 4,300; AID 652068; inhibition, % at 3 µM; shares compounds with rCAG binder; d(CAG) DNA oligo TO-PRO-1 dye displacement, fluorescence;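 active means inhibition above its plate's cutoff, the mean test-well inhibition plus 3 SD, cut at about 4.8% in these data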;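 further: hits displace the dye from DNA and so lower well fluorescence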
DNA CAG DR: disrupts DNA CAG TO-PRO-1 complex in dose response; DNA CAG/GTC duplex TO-PRO-1 dye displacement fluorescence; IC50, µM; shares compounds with rCAG binder; hit rate 20% among 250; in the data active means IC50 below about 10 µM
Hits are given with their value; - = inactive; . = no result shown. The list is not random: actives were taken first. Their share in the collection is about 3.1%.

SMILES	CSN deneddyl inh	LEDGF integ inh	ATG4B inhibitor	rCAG binder	MBD2 inh	UHRF1 MBD2 ctr	rCAG bind conf	DNA CAG counter	others
Cc1ccc(S(=O)(=O)N2[C@@H](c3ccccc3F)C(C(=O)O)=CC[C@H]2c2ccc3c(c2)OCO3)cc1	-	-	-	46	-	-	41	10
O=[N+]([O-])c1cc(/C=N/Nc2nc3ccccc3[nH]2)c(O)cc1O	.	-	-	35.7	-	-	-	12.7
CS(=O)(=O)C1=NSC2=NC(=O)/C(=C\c3ccc(OC(=O)c4ccco4)c(Br)c3)C(=N)N21	-	-	-	40	-	-	83	53
O=C1CSc2ccc(C(=O)Nc3cccc(S(=O)(=O)Nc4ccc(Br)cc4)c3)cc2N1	-	-	-	39	-	-	45	15
Cc1nn(C)c(C)c1N1C(=O)c2cccc3c(N)ccc(c23)C1=O	-	-	-	-	-	-	.	.
Cc1ccc(NC(=S)NNC(=O)CSc2nnc(-c3ccc(C)cc3)n2C2CCCCC2)cc1	.	-	.	-	-	-	.	.
Clc1ccc(-n2c(SCc3cccc4ccccc34)nnc2-c2cccnc2)cc1	.	-	.	-	-	-	.	.
Fc1ccc(-c2n[nH]c(=S)n2N=Cc2ccc(-c3ccccc3)cc2)cc1	.	-	.	44	-	-	40	16
COCCCNC(=O)c1oc(=O)c2ccccc2c1-c1ccc(C)cc1	.	-	.	-	-	-	.	.
CCc1nnc(NS(=O)(=O)c2ccc(NC(=O)c3ccc(Br)cc3)cc2)s1	-	-	-	60	-	-	53	13
CC(Oc1ccccc1F)C(=O)/C=C/N(C)C (stereo unspecified)	-	.	-	.	.	.	.	.
COc1cc(/C=C2\SC(=S)N(CCCCC(=O)O)C2=O)ccc1OS(=O)(=O)c1ccc(C)cc1	-	-	-	79	-	-	80	44
Cc1cccnc1Nc1nc(-c2ccc(O)c(O)c2)cs1	-	-	-	38	-	-	54	19
O=C(NCCc1ccc2c(c1)OCO2)c1cc(-c2ccccc2)c(N2CCOCC2)s1	.	-	.	-	-	-	.	.
NS(=O)(=O)c1ccc(-c2ccc(/C=C3\C(=O)Nc4cc(Cl)ccc43)o2)cc1	-	-	-	46	-	-	-	21
Cc1ccc2sc(NNC(=O)C3=COCCO3)nc2c1C	-	-	-	51.0	-	-	-	5.8
O=C(Nc1ccccc1C(=O)O)c1cccc(NC(=O)c2ccc(Br)o2)c1	-	-	-	45	-	-	40	7.8
CCOc1cccc(NC(=O)/C(C#N)=C\c2cn(CC(=O)O)c3ccccc23)c1	-	-	-	56.5	-	-	55.9	17.9
CCN(CC(=O)Nc1c(F)cccc1F)C(=O)CNC(=O)c1sc2ccccc2c1Cl	-	-	-	-	-	-	.	.
CC(C)(C)OC(=O)NCc1ccccc1/C=C/S(=O)(=O)NCCc1ccccc1	.	-	.	-	-	-	.	.
O=C1N=c2ccccc2=C1c1sc(NS(=O)(=O)c2ccccc2)nc1O	-	-	-	41.3	-	-	-	6.0
COc1ccc(NS(=O)(=O)c2cc([N+](=O)[O-])ccc2N/N=C\c2c(C)[nH]c3ccccc23)cc1	-	-	-	-	-	-	.	.
CC1CCCC(NC(=O)CSc2nncs2)C1C (stereo unspecified)	-	-	-	-	-	-	.	.
COc1ccc(S(=O)(=O)N(C(C)=O)c2ccc3oc(=O)sc3c2)cc1	-	-	-	44.1	-	-	-	6.0
Cn1c2ccccc2c2cc(/C=C(\NC(=O)c3ccccc3)C(=O)O)ccc21	-	-	-	37	-	-	-	8.0
SMILES	CSN deneddyl inh	LEDGF integ inh	ATG4B inhibitor	rCAG binder	MBD2 inh	UHRF1 MBD2 ctr	rCAG bind conf	DNA CAG counter	others
CCNC(=S)NNC(=O)c1cc(-c2cccc(C)c2)nc2ccccc12	-	-	-	43	-	-	40	12
COc1cc(NC(=O)Nc2ccc(Cl)c(Cl)c2)c(C(=O)O)cc1OC	-	-	-	70	-	-	54	15
O=C(NNC(=S)NC(=O)c1ccccc1[N+](=O)[O-])c1ccccc1O	-	-	-	-	-	-	.	.
Cc1ccc(S(=O)(=O)N2CCN(C(=O)c3cc4c(s3)CCCC4)CC2)cc1	-	-	-	-	-	-	.	.
COc1ccccc1NS(=O)(=O)c1ccc(N/N=C/c2ccccc2OCC(=O)O)c([N+](=O)[O-])c1	-	-	-	92	-	-	90	67
CCc1nnc(NS(=O)(=O)c2ccc(NC(=O)c3ccc([N+](=O)[O-])s3)cc2)s1	-	-	.	61	-	-	48	15
CCCCCN(C(=O)Cc1c(C)n(CCCCC)c2ccccc12)c1ccc(Oc2cccnc2)c(C)c1	.	-	.	-	-	-	.	.
COC(=O)[C@]12C[C@H](CC(=O)NCC3CCCCC3)C(=O)N(Cc3cccc4ccccc34)C1=C[C@H](COCc1ccccc1)O[C@@H]2C	.	-	.	-	-	-	.	.
COc1cccc(/C=N/Nc2snc(SC)c2C#N)c1O	-	-	-	75	-	-	48	19
CCC[C@H]1[C@@H](OC(=O)NCCc2c[nH]c3ccccc23)CC[C@@]23CCCN2C(=O)CCC[C@@H]13	.	-	.	.	-	-	.	.
NS(=O)(=O)c1ccc(N/N=C/c2ccccc2C(=O)O)c([N+](=O)[O-])c1	-	-	-	-	-	-	.	.
Cc1cc(=O)[nH]c(SCC(=O)Nc2ccc(F)cc2)c1C#N	-	-	-	-	-	-	.	.
COc1ccc(/C=N/Nc2ccccc2C(=O)O)cc1Cn1cc([N+](=O)[O-])cn1	-	-	-	49.5	-	-	39.6	13.0
CCOc1ccc(NC(=O)c2ccccc2NS(=O)(=O)c2ccc(F)cc2)c([N+](=O)[O-])c1	-	-	-	72	-	-	73	36
CC1CCc2sc3c(c2C1)c(=O)n(CC(=O)O)c(=O)n3Cc1ccc(Cl)cc1 (stereo unspecified)	-	-	-	54	-	-	49	13
CN(C)CCCn1c(NC(=O)C2CCCCC2)nc2ccccc21	-	-	-	-	-	-	.	.
